# Experimental data published in ChEMBL document CHEMBL1777679, “Discovery and optimization of pyrazoline compounds as B-Raf inhibitors” (Bioorg Med Chem Lett, 2010).
# pIC50: −log10 of the molar value.
# How the values were obtained:
# [1] = biological target: T1, Serine/threonine-protein kinase B-raf (Homo sapiens, UniProt P15056, V600E); test: Inhibition of B-Raf V600E mutant after 2 hrs; settings: in the assay text read “after 3 hrs” for “after 2 hrs”
# Procedure, shortened: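 Raf kinase activity measured with a biotinylated peptide substrate at 30 °C for 3 h. After the stop step, the mixture was incubated 2 h on a streptavidin-coated flashplate and counts were read by scintillation.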
# [2] = biological target: T1, Serine/threonine-protein kinase B-raf; test: Inhibition of B-Raf V600E mutant-mediated pERK phosphorylation in human A375 cells after 3 hrs by whole cell ELISA assay; type: cell-based, A-375
# Procedure, shortened: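 A375 human melanoma cells (B-Raf V600E) were seeded overnight and exposed to inhibitor for 3 h. Cells were then fixed, permeabilized and blocked overnight. Detection used anti-phospho-ERK antibody for 1 h, then an HRP conjugate, with tetramethylbenzidine read at OD 650 nm.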
# [3] = Aqueous solubility of the compound in 50 mM of potassium phosphate buffer at pH 6.8 by turbidimetric method; type: physicochemical
# Procedure, shortened: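 Turbidimetric kinetic solubility in 50 mM potassium phosphate buffer, pH 6.8.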
# [4] = biological target: Serine/threonine-protein kinase B-raf (Homo sapiens, UniProt P15056); test: Inhibition of B-Raf
# Procedure, shortened: (§1)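 Raf kinase reaction with biotinylated peptide substrate run 3 h at 30 °C. After a stop step, the mixture is held 2 h on streptavidin-coated flashplates to capture the substrate, and the plates are read by scintillation counting.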
# [5] = biological target: RAF proto-oncogene serine/threonine-protein kinase (Homo sapiens, UniProt P04049); test: Inhibition of C-Raf
# [6] = biological target: T1, Serine/threonine-protein kinase B-raf; test: Inhibition of B-Raf V600E mutant; procedure, shortened: as §1
# [7] = biological target: T1, Serine/threonine-protein kinase B-raf; test: Inhibition of B-Raf V600E mutant after 3 hrs
# [8] = Clearance in Sprague-Dawley rat at 0.5 to 1 mg/kg, iv and 10 mg/kg, po; type: ADME, organism-based; settings: in vivo
# Procedure, shortened: (§2)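 Male SD rats dosed intravenously at 0.5 mg/kg or 1 mg/kg, or orally at 10 mg/kg. Plasma exposure, clearance and oral bioavailability derived from plasma levels.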
# [9] = AUC in Sprague-Dawley rat at 0.5 to 1 mg/kg, iv and 10 mg/kg, po; type: ADME, organism-based; settings: plasma; procedure, shortened: as §2
# [10] = Bioavailability in Sprague-Dawley rat at 0.5 to 1 mg/kg, iv and 10 mg/kg, po; type: ADME, organism-based; settings: in vivo; procedure, shortened: as §2
# T1 sequence (P15056 2-766 V600E limits assumed): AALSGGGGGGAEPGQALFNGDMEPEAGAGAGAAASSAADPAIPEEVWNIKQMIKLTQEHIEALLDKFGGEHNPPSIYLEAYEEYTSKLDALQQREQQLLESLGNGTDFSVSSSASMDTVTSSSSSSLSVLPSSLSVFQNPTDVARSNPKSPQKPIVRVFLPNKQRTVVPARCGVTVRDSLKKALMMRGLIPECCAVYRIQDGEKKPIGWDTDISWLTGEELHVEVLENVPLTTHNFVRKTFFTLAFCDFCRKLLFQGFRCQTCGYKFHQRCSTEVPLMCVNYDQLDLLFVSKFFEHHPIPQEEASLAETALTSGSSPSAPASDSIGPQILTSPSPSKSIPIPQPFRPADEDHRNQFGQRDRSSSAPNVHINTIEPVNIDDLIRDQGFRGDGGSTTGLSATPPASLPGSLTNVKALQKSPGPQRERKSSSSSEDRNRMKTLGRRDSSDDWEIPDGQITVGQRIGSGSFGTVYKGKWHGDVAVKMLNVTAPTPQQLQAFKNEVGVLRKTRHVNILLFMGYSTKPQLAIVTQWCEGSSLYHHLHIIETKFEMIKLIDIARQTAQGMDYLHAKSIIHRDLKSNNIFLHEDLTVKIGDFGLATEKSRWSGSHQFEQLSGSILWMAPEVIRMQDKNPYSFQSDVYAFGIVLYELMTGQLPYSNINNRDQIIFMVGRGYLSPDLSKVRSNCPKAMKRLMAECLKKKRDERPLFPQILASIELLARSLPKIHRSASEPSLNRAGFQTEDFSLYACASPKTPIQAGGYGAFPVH
# Sequence of Serine/threonine-protein kinase B-raf (Homo sapiens, UniProt P15056) (P15056 whole entry): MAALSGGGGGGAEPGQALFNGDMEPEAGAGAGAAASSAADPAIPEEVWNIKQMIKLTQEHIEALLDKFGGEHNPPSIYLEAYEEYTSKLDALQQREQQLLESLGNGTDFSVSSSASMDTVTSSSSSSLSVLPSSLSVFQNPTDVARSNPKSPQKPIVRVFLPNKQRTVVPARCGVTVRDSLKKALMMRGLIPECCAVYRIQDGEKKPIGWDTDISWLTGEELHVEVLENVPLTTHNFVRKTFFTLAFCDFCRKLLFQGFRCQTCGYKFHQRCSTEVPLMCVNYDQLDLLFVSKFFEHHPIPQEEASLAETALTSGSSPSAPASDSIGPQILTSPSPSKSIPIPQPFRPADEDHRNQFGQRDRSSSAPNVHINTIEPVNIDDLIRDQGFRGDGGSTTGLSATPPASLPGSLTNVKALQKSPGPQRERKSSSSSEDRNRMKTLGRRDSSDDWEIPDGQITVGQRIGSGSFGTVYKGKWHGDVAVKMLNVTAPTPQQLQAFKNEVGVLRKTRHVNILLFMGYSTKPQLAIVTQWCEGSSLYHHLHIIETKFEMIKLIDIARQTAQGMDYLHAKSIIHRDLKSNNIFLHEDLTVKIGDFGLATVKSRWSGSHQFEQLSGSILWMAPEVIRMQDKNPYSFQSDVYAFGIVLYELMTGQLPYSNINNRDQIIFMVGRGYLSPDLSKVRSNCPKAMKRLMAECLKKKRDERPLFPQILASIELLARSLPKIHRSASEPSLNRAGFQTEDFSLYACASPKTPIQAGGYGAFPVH
# Sequence of RAF proto-oncogene serine/threonine-protein kinase (P04049 whole entry): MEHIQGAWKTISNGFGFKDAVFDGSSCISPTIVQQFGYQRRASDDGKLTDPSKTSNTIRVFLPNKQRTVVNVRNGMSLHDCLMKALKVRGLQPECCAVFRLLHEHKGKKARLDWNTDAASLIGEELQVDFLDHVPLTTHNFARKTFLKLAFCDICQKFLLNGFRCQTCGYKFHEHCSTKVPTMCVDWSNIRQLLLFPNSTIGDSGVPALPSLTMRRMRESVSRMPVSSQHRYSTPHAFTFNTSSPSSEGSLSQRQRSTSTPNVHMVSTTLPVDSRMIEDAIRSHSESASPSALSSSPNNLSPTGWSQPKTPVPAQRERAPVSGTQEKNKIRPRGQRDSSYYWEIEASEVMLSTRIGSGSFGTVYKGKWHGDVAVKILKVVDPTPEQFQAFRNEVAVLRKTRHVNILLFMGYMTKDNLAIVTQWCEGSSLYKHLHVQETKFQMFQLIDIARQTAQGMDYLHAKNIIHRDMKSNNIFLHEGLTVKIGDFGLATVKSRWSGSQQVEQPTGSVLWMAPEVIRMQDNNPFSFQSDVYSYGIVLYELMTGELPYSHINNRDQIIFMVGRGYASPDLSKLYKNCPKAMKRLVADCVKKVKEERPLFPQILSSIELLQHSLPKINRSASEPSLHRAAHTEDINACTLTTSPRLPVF
structure (smiles),measurement,setting,value
O=C(c1ccc(-c2cccc(CN3CCCC3)c2)s1)N1N=C(c2cccnc2)CC1c1c(O)cccc1F (racemic),pIC50,[1],8.10
same,pIC50,[2],7.39
O=C(c1ccc(-c2ccccn2)s1)N1N=C(c2cccnc2)CC1c1ccccc1O (racemic),pIC50,[2],6.74
same,solubility kinetic,[3],5.8 µg/mL
same,pIC50,[4],7.77
same,pIC50,[5],7.57
same,pIC50,[6],7.64
same,pIC50,[7],7.64
NCc1ccc(-c2ccc(C(=O)N3N=C(c4cccnc4)CC3c3c(O)cccc3F)s2)cc1 (racemic),pIC50,[1],8.52
same,pIC50,[2],7.43
O=C(c1ccc(-c2ccc3c(c2)CNCC3)s1)N1N=C(c2cccnc2)CC1c1c(O)cccc1F (racemic),pIC50,[1],8.52
same,pIC50,[2],7.68
O=C(c1ccc(-c2ccc3c(c2)CCNC3)s1)N1N=C(c2cccnc2)CC1c1c(O)cccc1F (racemic),pIC50,[1],8.52
same,pIC50,[2],7.47
O=C(c1ccc(-c2ccc3c(c2)CNC3)s1)N1N=C(c2cccnc2)CC1c1c(O)cccc1F (racemic),pIC50,[2],7.22
same,clearance,[8],15 mL/min/kg
same,AUC,[9],8.4 µM·h
same,bioavailability,[10],37%
same,pIC50,[7],8.70
NCc1ccccc1-c1ccc(C(=O)N2N=C(c3cncc(F)c3)CC2c2ccccc2O)s1 (racemic),pIC50,[2],6.74
same,pIC50,[7],7.68
NCc1ccccc1-c1ccc(C(=O)N2N=C(c3cncc(N)c3)CC2c2ccccc2O)s1 (racemic),pIC50,[1],8.15
same,pIC50,[2],7.19
CC(=O)Nc1cncc(C2=NN(C(=O)c3ccc(-c4ccccn4)s3)C(c3ccccc3O)C2)c1 (racemic),pIC50,[1],8.52
same,pIC50,[2],7.20
O=C(c1ccc(-c2ccccn2)s1)N1N=C(c2cncc(CO)c2)CC1c1ccccc1O (racemic),pIC50,[1],8.52
same,pIC50,[2],7.41
Nc1cncc(C2=NN(C(=O)c3ccc(-c4ccccn4)s3)C(c3ccccc3O)C2)c1 (racemic),pIC50,[1],8.52
same,pIC50,[2],7.51
O=C(c1ccc(-c2ccc3c(c2)CNC3)s1)N1N=C(c2cncc(CO)c2)CC1c1c(O)cccc1F (racemic),pIC50,[1],8.52
same,pIC50,[2],6.92
NCc1ccccc1-c1ccc(C(=O)N2N=C(c3cncc(N)c3)CC2c2c(O)cccc2F)s1 (racemic),pIC50,[1],8.40
same,pIC50,[2],7.25
Nc1cncc(C2=NN(C(=O)c3ccc(-c4ccccn4)s3)C(c3c(O)cccc3F)C2)c1 (racemic),pIC50,[1],8.52
same,pIC50,[2],7.74
O=C(c1ccc(-c2cccc3c2CCNC3)s1)N1N=C(c2cccnc2)CC1c1c(O)cccc1F (racemic),pIC50,[2],6.74
same,clearance,[8],11.7 mL/min/kg
same,AUC,[9],26 µM·h
same,bioavailability,[10],89%
Cc1ccccc1-c1ccc(C(=O)N2N=C(c3cccnc3)CC2c2ccccc2O)s1 (racemic),pIC50,[1],7.10
same,pIC50,[2],5.82
Cc1nc(-c2ccc(C(=O)N3N=C(c4cccnc4)CC3c3ccccc3O)s2)cs1 (racemic),pIC50,[1],8.15
same,pIC50,[2],6.68
Cn1cc(-c2ccc(C(=O)N3N=C(c4cccnc4)CC3c3ccccc3O)s2)cn1 (racemic),pIC50,[1],8.05
same,pIC50,[2],7.05
O=C(c1ccc(-c2ccc(CO)cc2)s1)N1N=C(c2cccnc2)CC1c1ccccc1O (racemic),pIC50,[1],8.30
same,pIC50,[2],6.85
NCc1cccc(-c2ccc(C(=O)N3N=C(c4cccnc4)CC3c3ccccc3O)s2)c1 (racemic),pIC50,[1],8.22
same,pIC50,[2],6.41
NCc1ccccc1-c1ccc(C(=O)N2N=C(c3cccnc3)CC2c2ccccc2O)s1 (racemic),pIC50,[1],8.00
same,pIC50,[2],6.57
same,clearance,[8],65 mL/min/kg
same,AUC,[9],4.9 µM·h
same,bioavailability,[10],76%
O=C(c1ccc(-c2cccc(CN3CCCC3)c2)s1)N1N=C(c2cccnc2)CC1c1ccccc1O (racemic),pIC50,[1],8.22
same,pIC50,[2],6.96
NCc1ccc(-c2ccc(C(=O)N3N=C(c4cccnc4)CC3c3ccccc3O)s2)cc1 (racemic),pIC50,[1],8.30
same,pIC50,[2],7.09
O=C(c1ccc(-c2ccc3c(c2)CNCC3)s1)N1N=C(c2cccnc2)CC1c1ccccc1O (racemic),pIC50,[1],8.40
same,pIC50,[2],7.60
O=C(c1ccc(-c2ccc3c(c2)CCNC3)s1)N1N=C(c2cccnc2)CC1c1ccccc1O (racemic),pIC50,[1],8.30
same,pIC50,[2],7.68
O=C(c1ccc(-c2ccc3c(c2)CNC3)s1)N1N=C(c2cccnc2)CC1c1ccccc1O (racemic),pIC50,[1],8.40
same,pIC50,[2],7.72
same,clearance,[8],58.3 mL/min/kg
same,AUC,[9],0.89 µM·h
same,bioavailability,[10],14%
O=C(c1ccc(-c2ccccn2)s1)N1N=C(c2cccnc2)CC1c1ccccc1 (racemic),pIC50,[1],6.10
O=C(c1ccc(-c2ccccn2)s1)N1N=C(c2cccnc2)CC1c1cccc(O)c1 (racemic),pIC50,[1],6.17
same,pIC50,[2],< 4.60
O=C(c1ccc(-c2ccccn2)s1)N1N=C(c2cccnc2)CC1c1c(O)cccc1F (racemic),pIC50,[1],8.30
same,pIC50,[2],7.10
O=C(c1ccc(-c2ccccn2)s1)N1N=C(c2cccnc2)CC1c1cccc(F)c1O (racemic),pIC50,[1],7.89
same,pIC50,[2],5.85
O=C(c1ccc(-c2ccccn2)s1)N1N=C(c2cccnc2)CC1c1cc(F)ccc1O (racemic),pIC50,[1],8.15
same,pIC50,[2],6.17
O=C(c1ccc(-c2ccccn2)s1)N1N=C(c2cccnc2)CC1c1ccc(F)cc1O (racemic),pIC50,[1],7.96
same,pIC50,[2],5.85
Cn1cc(-c2ccc(C(=O)N3N=C(c4cccnc4)CC3c3c(O)cccc3F)s2)cn1 (racemic),pIC50,[1],8.52
same,pIC50,[2],7.26
NCc1ccccc1-c1ccc(C(=O)N2N=C(c3cccnc3)CC2c2c(O)cccc2F)s1 (racemic),pIC50,[1],8.15
same,pIC50,[2],7.07
same,clearance,[8],26.7 mL/min/kg
same,AUC,[9],11 µM·h
same,bioavailability,[10],85%
O=C(c1ccco1)N1N=C(c2cccnc2)CC1c1ccccc1O (racemic),pIC50,[2],5.74
same,pIC50,[7],6.70
"O=C(c1ccc(-c2ccccn2)s1)N1N=C(c2cccnc2)CC1c1ccccc1O (single isomer, unassigned; enantiomer 1)",pIC50,[2],6.55
"O=C(c1ccc(-c2ccccn2)s1)N1N=C(c2cccnc2)CC1c1ccccc1O (single isomer, unassigned; enantiomer 2)",pIC50,[2],4.85
